Most compounds without a hit are left out; they make up all but 3.7% or so of the library.
Kir21 block: inhibitors of mouse Kir2.1 inward-rectifier potassium channel. 310,000 compounds, 0.85% hits. B-score at 10 µM. AID 1672, 2009. HEK293-Kir2.1, FluxOR thallium flux fluorescence; hits give low values;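 active = fluorescence ratio B-score at or below minus 3 SD of library scores, with starting-brightness B-score within 2 SD, cut at about -4.2 in these data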;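 also: channel flux triggered by added potassium and thallium sulfate stimulus; B-score of peak minus minimum fluorescence over baseline after thallium stimulus; more negative B-score means stronger Kir2.1 block with less thallium influx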
KCNQ1 block: inhibitors of human KCNQ1 channel, primary screen, cell-based, thallium flux, high-throughput; 310,000 compounds, 1.3% hits; AID 2642, 2010; B-score at 10 µM; Potassium voltage-gated channel subfamily KQT member 1 (Homo sapiens), P51787; CHO-K1 KCNQ1, FluxOR thallium flux fluorescence; hits give high values;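 active = compounds whose thallium flux B-score, printed positive for inhibition, exceeds three library SD while starting fluorescence stays within three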;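 also: channel opened by potassium depolarization with thallium stimulus after 20 min compound exposure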
hERG protect: hERG rescue from dofetilide block, primary screen, cell-based, CHO-hERG, FluxOR thallium flux, dofetilide IC70; activation (rescue from dofetilide block), less the hit threshold, % at 10 µM; Voltage-gated inwardly rectifying potassium channel KCNH2 (Homo sapiens), Q12809; dofetilide IC70 present; 310,000 compounds, 0.51% hits;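 active = activation above the mean of controls blocked by dofetilide plus 5 SD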;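 also: thallium influx through hERG after potassium depolarization seen as dye fluorescence rise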
KCNK3 inh: human KCNK3 channel inhibitors, primary screen, CHO cells, FluxOR thallium flux, B-score | Potassium channel subfamily K member 3 (Homo sapiens), O14649 | FluxOR fluorescence; hits give low values | B-score at 10 µM | 340,000 compounds, 0.84% hits | AID 602410, 2012;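 active = B-score under library mean minus 4 SD, starting fluorescence ratio at most library mean plus 5 SD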;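 also: more negative B-score means stronger inhibition of thallium flux through KCNK3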
Target sequence (O14649 whole entry, looked up): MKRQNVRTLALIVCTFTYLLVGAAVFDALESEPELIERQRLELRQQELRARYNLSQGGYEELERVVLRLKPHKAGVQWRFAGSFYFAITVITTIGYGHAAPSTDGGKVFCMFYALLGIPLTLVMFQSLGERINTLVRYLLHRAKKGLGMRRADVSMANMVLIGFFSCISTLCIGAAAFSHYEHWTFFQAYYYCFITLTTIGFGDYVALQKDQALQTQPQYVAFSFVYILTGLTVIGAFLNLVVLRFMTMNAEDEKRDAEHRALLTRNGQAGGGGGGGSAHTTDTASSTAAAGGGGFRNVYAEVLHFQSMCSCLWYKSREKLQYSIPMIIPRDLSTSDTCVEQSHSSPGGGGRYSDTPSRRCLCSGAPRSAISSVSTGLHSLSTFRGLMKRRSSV
KCNQ1 pot: potentiators or activators of KCNQ1 channel, primary screen, cell-based, thallium flux, high-throughput. CHO-K1 KCNQ1, thallium flux FluxOR fluorescence; hits give high values. AID 2648, 2010. 310,000 compounds, 0.35% hits. B-score at 10 µM. Potassium voltage-gated channel subfamily KQT member 1 (Homo sapiens), P51787;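 active = fluorescence ratio B-score, a plate-corrected score, at least three library SD, with initial intensity B-score within 5 SD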
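Doses: Single concentration per compound, DMSO matched to controls | Test system: KCNQ1-transfected CHO-K1 cells | Timing: 90 min dye loading and 20 min compound exposure, both at room temperature | Measured by: Kinetic FluxOR thallium fluorescence, 10-s 1-Hz baseline, 110-s post-stimulus read | Medium: Assay buffer with matched DMSO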
KCNK9 inh: KCNK9 potassium channel inhibitors, primary screen, HEK293 cells, thallium flux; Potassium channel subfamily K member 9 (Homo sapiens), Q9NPC2; FluxOR thallium flux fluorescence; hits give low values; B-score at 10 µM; 310,000 compounds, 1.2% hits; AID 488922, 2010;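 active = ratio B-score over 3 SD below the library mean, with starting fluorescence within 5 SD of its mean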;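 also: negative B-score means less thallium flux so channel inhibition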
KCNK9 block conf: KCNK9 potassium channel inhibitors, confirmation, HEK293 cells, thallium flux, duplicate; shares compounds with KCNK9 inh; FluxOR thallium flux fluorescence; inhibition, % at 10 µM; 4,900 compounds, 43% hits;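 active = thallium signal inhibited by more than 5 SD of the compound-free buffer control wells, on both duplicate plates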;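 also: 0% = assay buffer control wells without compound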
Kir21 sel: mouse Kir2.1 channel inhibition, confirmation, selectivity assay for KCNK9 modulator project, cell-based, HEK293, thallium flux; shares compounds with KCNK9 inh; Kir2.1 cells, FluxOR thallium flux fluorescence; inhibition, % at 10 µM; 4,900 compounds, 4% hits;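 active = thallium signal drop more than 5 SD beyond the mean of the no-compound control wells, seen in both duplicate plates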;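 also: signal is fluorescence rise after thallium addition divided by baseline fluorescence; plate controls were assay buffer only for no effect and full block by chlorpromazine control for full effect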
HEK293 Tl ctr: thallium flux in non-induced HEK293 cells, confirmation, counter-screen for KCNK9 inhibitor project, cell-based, second counter screen, non-induced KCNK9-HEK293; shares compounds with KCNK9 inh; FluxOR thallium flux; inhibition, % at 10 µM; 4,900 compounds, 40% hits;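 active = thallium signal drop beyond 5 SD of the untreated control mean, on both duplicate plates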;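 also: plate controls were buffer only IC0 wells for no effect and SID17386958 at its maximal inhibitory level for full effect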
* = called active by the depositor.

`CCOC(=O)CC1C(=O)NCCN1C(=O)c1ccc(Cl)c(Cl)c1` (stereo not drawn) gave Kir21 block -1.1, KCNQ1 block inactive, hERG protect 0, KCNK3 inh inactive, KCNQ1 pot inactive and KCNK9 inh inactive.
`CCc1ccc(CN(C)C(=O)CCc2nc3ccccc3n(-c3ccc(OC)cc3)c2=O)cc1` gave Kir21 block 0.1, KCNQ1 block inactive, hERG protect -15, KCNK3 inh inactive, KCNQ1 pot inactive, KCNK9 inh inactive, KCNK9 block conf inactive, Kir21 sel inactive and HEK293 Tl ctr 25%*.
`OC(CNCc1ccco1)COc1ccccc1` (stereo not drawn) gave Kir21 block -0.05, KCNQ1 block inactive, hERG protect -4, KCNK3 inh inactive, KCNQ1 pot inactive and KCNK9 inh inactive.
For C[C@H](CO)N1C[C@H](C)[C@@H](CN(C)C(=O)NC2CCCCC2)Oc2ccc(NC(=O)CCC(F)(F)F)cc2C1=O the results were KCNK3 inh inactive.
`Cc1cc2nc(C(C)(C)C)cc(N)n2n1` gave Kir21 block -0.81, KCNQ1 block inactive, hERG protect -10, KCNK3 inh inactive, KCNQ1 pot inactive and KCNK9 inh inactive.
For Cc1nc(Cc2nnc(SC(C)C(=O)Nc3cccc(C#N)c3)o2)cs1 (stereo not drawn) the results were Kir21 block -1, KCNQ1 block inactive, hERG protect -12, KCNK3 inh inactive, KCNQ1 pot inactive and KCNK9 inh inactive.
`CN(C)c1ccc(/C=N\NC(=S)SCN2C(=O)C3CCC(C)(C2=O)C3(C)C)cc1` (stereo not drawn) gave KCNK3 inh inactive.
O=C1c2ccccc2C2=Nc3ccccc3SC(c3ccc(Cl)cc3)C12 (stereo not drawn) was read as Kir21 block 0.01, KCNQ1 block inactive, hERG protect -12, KCNK3 inh inactive, KCNQ1 pot inactive, KCNK9 inh -13*, KCNK9 block conf 46%*, Kir21 sel inactive and HEK293 Tl ctr 34%*.
For CCOC(=O)C1(Cc2ccccc2C(F)(F)F)CCN(Cc2ccc(COC)o2)CC1 the results were Kir21 block -0.4, KCNQ1 block inactive, hERG protect -9, KCNK3 inh inactive, KCNQ1 pot inactive, KCNK9 inh inactive, KCNK9 block conf inactive, Kir21 sel inactive and HEK293 Tl ctr inactive.
`CC1CCCC(NC(=O)CSC2=Nc3ccccc3C3CC=NN23)C1C` (stereo not drawn) gave KCNK3 inh inactive.
`O=S(=O)(N/N=C/c1ccc(Cl)cc1)c1ccc(Cc2ncc(C(F)(F)F)cc2Cl)s1` gave Kir21 block -0.58, KCNQ1 block 10*, hERG protect -17, KCNK3 inh -9.3*, KCNQ1 pot inactive, KCNK9 inh inactive, KCNK9 block conf inactive, Kir21 sel inactive and HEK293 Tl ctr inactive.
Screening CC(C)[C@H](NC(=O)c1ccc(C(C)(C)C)cc1)C(=O)N1CCN(Cc2ccc3c(c2)OCO3)CC1 returned KCNK3 inh inactive.
`CCOC(=O)C1CCN(C(=O)COc2ccc(Br)cc2Br)CC1` gave Kir21 block -2, KCNQ1 block inactive, hERG protect -14, KCNK3 inh inactive, KCNQ1 pot inactive and KCNK9 inh inactive.
`COC(=O)[C@]1(CC(C)C)N[C@H](c2ccc(-c3cccc(Cl)c3)cc2)[C@@H]2C(=O)N(C)C(=O)[C@@H]21` gave Kir21 block -1, KCNQ1 block inactive, hERG protect -17, KCNK3 inh inactive, KCNQ1 pot inactive, KCNK9 inh -10*, KCNK9 block conf 54%*, Kir21 sel inactive and HEK293 Tl ctr 40%*.
Screening Cc1ccc(S(=O)(=O)N(C)C)cc1NC(=S)NNC(=O)C(N)=O returned Kir21 block 0.21, KCNQ1 block inactive, hERG protect -8, KCNK3 inh inactive, KCNQ1 pot inactive and KCNK9 inh inactive.
`COCCN(C(=S)Nc1cc(C)cc(C)c1)C(C)c1cccs1` (stereo not drawn) gave Kir21 block -0.8, KCNQ1 block inactive, hERG protect -4, KCNK3 inh inactive, KCNQ1 pot inactive and KCNK9 inh inactive.
Cc1ccc(C)c(N2CCN(C(=O)C3CCCCN3S(=O)(=O)c3ccc(F)cc3)CC2)c1 (stereo not drawn) was read as Kir21 block -0.1, KCNQ1 block inactive, hERG protect -6, KCNK3 inh inactive, KCNQ1 pot inactive, KCNK9 inh -19*, KCNK9 block conf 30%*, Kir21 sel inactive and HEK293 Tl ctr 30%*.
`Cc1ccc(C(C(=O)NCc2ccccc2)N(Cc2cccs2)C(=O)c2ccc3c(c2)OCCO3)cc1` (stereo not drawn) gave Kir21 block -0.12, KCNQ1 block inactive, hERG protect -10, KCNK3 inh inactive, KCNQ1 pot inactive and KCNK9 inh inactive.
`CCc1ccc(CN(C)C(=O)c2cc(COc3cc(C)c(Cl)c(C)c3)on2)nc1` gave Kir21 block -0.73, KCNQ1 block inactive, hERG protect -10, KCNK3 inh inactive, KCNQ1 pot inactive, KCNK9 inh inactive, KCNK9 block conf inactive, Kir21 sel inactive and HEK293 Tl ctr inactive.
CCCCNC(=O)c1onc(CSc2cccc3ccccc23)c1C(=O)O was read as Kir21 block -1.5, KCNQ1 block inactive, hERG protect -14, KCNK3 inh inactive, KCNQ1 pot inactive, KCNK9 inh inactive, KCNK9 block conf inactive, Kir21 sel inactive and HEK293 Tl ctr inactive.
